Results taken from ChEMBL document CHEMBL2331349, “Discovery of olmesartan hexetil: a new potential prodrug of olmesartan” (Bioorg Med Chem Lett, 2013).

Legend:
Rattus norvegicus [1] = experiment: AUClast in Sprague-Dawley rat assessed as olmesartan at 20 mg/kg, po; type: ADME, organism-based, Plasma; parameters: time 0 - last, dose 20 mg/kg, route oral; conditions: in vivo
Method in brief: (§1)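 Male Sprague-Dawley rats (n = 4) dosed orally by feeding tube, 20 mg/kg as olmesartan. Carotid artery blood drawn at 0, 0.5, 1, 2, 3, 4, 6, 8, 10 h; plasma stored until analysis. Olmesartan measured by modified LC–MS/MS. Non-compartmental analysis; AUClast by trapezoidal rule; Tmax given as median (range), others mean ± SD.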

[2] = Half life in rat liver microsomes at 1 uM; type: ADME, Microsome
Method in brief: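 Incubation with rat liver microsomes, 0.5 mg/mL total protein, 1.2 mM NADPH, 100 mM phosphate buffer pH 7.4. Substrate added from acetonitrile stock to 1 µM final, 37 °C. Samples at 0, 15, 30, 60, 120 min quenched with twofold cold acetonitrile containing internal standard, centrifuged, supernatant by LC–MS/MS. Mean of duplicate experiments.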

[3] = Half life in rat plasma at 1 uM; type: ADME, cell-free
Method in brief: (§2)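 Substrate added from acetonitrile stock to rat plasma or simulated gastric juice, 1 µM final, 37 °C. Samples at 0, 15, 30, 60, 120 min quenched with twofold cold acetonitrile containing internal standard, centrifuged, supernatant analysed by LC–MS/MS. Half-life reported as mean of duplicate experiments.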

[4] = Half life in simulated gastric juice at 1 uM; type: physicochemical; method in brief: as §2
Rattus norvegicus [5] = experiment: Tmax in Sprague-Dawley rat assessed as olmesartan at 20 mg/kg, po; type: ADME, organism-based; parameters: dose 20 mg/kg, route oral; conditions: in vivo; method in brief: as §1
Rattus norvegicus [6] = experiment: Cmax in Sprague-Dawley rat assessed as olmesartan at 20 mg/kg, po; type: ADME, organism-based; parameters: dose 20 mg/kg, route oral; conditions: in vivo; method in brief: as §1

Work on CCCc1nc(C(C)(C)O)c(C(=O)OC(C)OC(=O)OC2CCCCC2)n1Cc1ccc(-c2ccccc2-c2nnn[nH]2)cc1 (stereo not given) [OLMESARTAN HEXETIL] yielded an AUClast (Rattus norvegicus [1]) of 3013.8 ng·h/mL, a half-life at 1 µM [2] of 2.77 min and a half-life at 1 µM [3] of 1.54 min. For the same compound, the half-life at 1 µM [4] was 390 min, the Tmax (Rattus norvegicus [5]) was 54 min and the Cmax (Rattus norvegicus [6]) was 1374.7 ng/mL.
CCCc1nc(C(C)(C)O)c(C(=O)OCc2oc(=O)oc2C)n1Cc1ccc(-c2ccccc2-c2nnn[nH]2)cc1 [OLMESARTAN MEDOXOMIL] gave an AUClast (Rattus norvegicus [1]) of 501.9 ng·h/mL, a half-life at 1 µM [4] greater than 1000 min and a Tmax (Rattus norvegicus [5]) of 60 min. It also gave a Cmax (Rattus norvegicus [6]) of 153.6 ng/mL.
